Reference: ChEMBL document CHEMBL1649122, “Abc1p is a multidrug efflux transporter that tips the balance in favor of innate azole resistance in Candida krusei” (2009)
≈ marks a conversion by molar mass, not a printed value. Calls of active or inactive are those of the source. The calls are words filed in the database; no cut-off is given here.

Assays:
Pichia kudriavzevii [1] = assay: Antimicrobial activity against Candida krusei IFO0011 after 48 hrs by liquid microdilution assay; format: functional; settings: IFO0011, 48 h
Outline: (§1)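 Liquid broth microdilution susceptibility assay in CSM medium at pH 7.0, which was also the medium used for the expression studies. Fungal strains were maintained in YPD. The S. cerevisiae test strains carry C. krusei ABC1 or fungal ERG11 alleles integrated at the chromosomal PDR5 locus.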

Pichia kudriavzevii [2] = assay: Increase in ERG11 mRNA expression in Candida krusei B2399 at 2 times MIC concentration after 1 hr by hot-phenol extraction based Northern blotting; format: functional, organism-based
Outline: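 Logarithmically grown C. krusei B2399 was exposed to azole for 60 min (2x MIC for VRC, MCZ and ITC; 1x MIC for FLC) alongside an untreated control. Total RNA was extracted with hot phenol, and 10 µg was run on 1.2% denaturing agarose. It was Northern blotted and probed with a radiolabeled ERG11 fragment. ACT1 mRNA served as internal control, with EtBr-stained rRNA showing loading.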

Pichia kudriavzevii [3] = assay: Antimicrobial activity against Candida krusei NZCDC 89.102 after 48 hrs by liquid microdilution assay; format: functional; settings: NZCDC 89.102, 48 h; outline: as §1
Saccharomyces cerevisiae [4] = assay: Fold resistant, ratio of MIC for Saccharomyces cerevisiae isolate ADdelta overexpressing Saccharomyces cerevisiae ERG11 to MIC for Saccharomyces cerevisiae isolate ADdelta overexpressing Abc1p; format: functional
Outline: (§2)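 Fold resistance is the ratio of azole MICs between S. cerevisiae overexpressing strains. The MICs were measured by liquid broth microdilution in CSM medium at pH 7.0. The ERG11 or ABC1 constructs are integrated at the PDR5 locus.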

Pichia kudriavzevii [5] = assay: Antimicrobial activity against Candida krusei NZCDC 90.147 after 48 hrs by liquid microdilution assay; format: functional; settings: NZCDC 90.147, 48 h; outline: as §1
Pichia kudriavzevii [6] = assay: Antimicrobial activity against Candida krusei NZCDC 90.147 after 48 hrs by CLSI method; format: functional
Outline: (§3)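 Azole MICs were determined by the CLSI M27-A2 broth microdilution reference method. They were interpreted against the CLSI breakpoints. Strains were maintained in YPD medium (1% yeast extract, 2% peptone, 2% glucose).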

Saccharomyces cerevisiae [7] = assay: Antimicrobial activity against Saccharomyces cerevisiae isolate ADdelta overexpressing Abc1p after 48 hrs by liquid microdilution assay; format: functional; outline: as §1
Pichia kudriavzevii [8] = assay: Antimicrobial activity against Candida krusei NZCDC 89.021 after 48 hrs by liquid microdilution assay; format: functional; settings: NZCDC 89.021, 48 h; outline: as §1
Saccharomyces cerevisiae [9] = assay: Antimicrobial activity against Saccharomyces cerevisiae isolate AD overexpressing Candida krusei ERG11C after 48 hrs by liquid microdilution assay; format: functional; outline: as §1
Pichia kudriavzevii [10] = assay: Antimicrobial activity against Candida krusei NZCDC 89.021 after 48 hrs by CLSI method; format: functional; settings: NZCDC 89.021, 48 h; outline: as §3
Saccharomyces cerevisiae [11] = assay: Fold resistant, ratio of MIC for Saccharomyces cerevisiae isolate ADdelta overexpressing Candida krusei ERG11C to MIC for Saccharomyces cerevisiae isolate ADdelta overexpressing Abc1p; format: functional; outline: as §2
Pichia kudriavzevii [12] = assay: Antimicrobial activity against Candida krusei NZCDC 89.221 after 48 hrs by CLSI method; format: functional; outline: as §3
Pichia kudriavzevii [13] = assay: Antimicrobial activity against Candida krusei NZCDC 89.221 after 48 hrs by liquid microdilution assay; format: functional; settings: NZCDC 89.221, 48 h; outline: as §1
Saccharomyces cerevisiae [14] = assay: Fold resistant, ratio of MIC for Saccharomyces cerevisiae isolate ADdelta overexpressing Candida krusei ERG11g to MIC for Saccharomyces cerevisiae isolate ADdelta overexpressing Abc1p; format: functional; outline: as §2
Saccharomyces cerevisiae [15] = assay: Fold resistant, ratio of MIC for Saccharomyces cerevisiae isolate ADdelta overexpressing Candida albicans ERG11A to MIC for Saccharomyces cerevisiae isolate ADdelta overexpressing Abc1p; format: functional; outline: as §2
Saccharomyces cerevisiae [16] = assay: Antimicrobial activity against Saccharomyces cerevisiae isolate ADdelta overexpressing Candida krusei ERG11g after 48 hrs by liquid microdilution assay; format: functional; outline: as §1
Pichia kudriavzevii [17] = assay: Antimicrobial activity against Candida krusei IFO0011 after 48 hrs by CLSI method; format: functional; settings: IFO0011, 48 h; outline: as §3
Saccharomyces cerevisiae [18] = assay: Antimicrobial activity against Saccharomyces cerevisiae isolate ADdelta overexpressing Candida albicans ERG11A after 48 hrs by liquid microdilution assay; format: functional; outline: as §1
Pichia kudriavzevii [19] = assay: Antimicrobial activity against Candida krusei B2399 after 48 hrs by CLSI method; format: functional; settings: B2399, 48 h; outline: as §3
Saccharomyces cerevisiae [20] = assay: Antimicrobial activity against Saccharomyces cerevisiae isolate ADdelta overexpressing Saccharomyces cerevisiae ERG11 after 48 hrs by liquid microdilution assay; format: functional; outline: as §1
Pichia kudriavzevii [21] = assay: Antimicrobial activity against Candida krusei NZCDC 89.102 after 48 hrs by CLSI method; format: functional; outline: as §3
Pichia kudriavzevii [22] = assay: Antimicrobial activity against Candida krusei B2399 after 48 hrs by liquid microdilution assay; format: functional; settings: B2399, 48 h; outline: as §1
[23] = target: ATP binding cassette transporter Abc1p (Issatchenkia orientalis) (UniProt Q09GQ4); assay: Inhibition of Candida krusei ABC1 expressed in Saccharomyces cerevisiae isolate ADdelta at 0.36 nM; settings: Pichia kudriavzevii
Outline: (§4)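 Agarose disk-diffusion test of S. cerevisiae AD overexpressing C. krusei Abc1p, with the parent AD strain as comparison. Cells were pregrown from YPD overnight into CSM to mid-log at 30°C. They were seeded at OD600 0.008 in CSM with 0.6% agarose, overlaid on CSM agar (pH 7.0). Paper disks carrying set nmol amounts of xenobiotic were applied, and plates were incubated at 30°C for 48 h before reading growth inhibition zones.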

[24] = target: ATP binding cassette transporter Abc1p (Issatchenkia orientalis) (UniProt Q09GQ4); assay: Inhibition of Candida krusei […] expressed in Saccharomyces cerevisiae isolate ADdelta assessed as fractional inhibitory concentration index at 2.5 ug/ml after 48 hrs by checkerboard susceptibility assay; settings: Pichia kudriavzevii
Outline: (§5)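 Checkerboard susceptibility assay combining the Abc1p inhibitor with FLC or ITC. MICs were determined at various inhibitor concentrations. The fractional inhibitory concentration index was calculated for each combination.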

[25] = target: ATP binding cassette transporter Abc1p (Issatchenkia orientalis) (UniProt Q09GQ4); assay: Inhibition of Candida krusei B2399 Abc1p assessed as fractional inhibitory concentration index at 2.5 ug/ml after 48 hrs by checkerboard susceptibility assay; settings: Pichia kudriavzevii; outline: as §5
[26] = target: ATP binding cassette transporter Abc1p (Issatchenkia orientalis) (UniProt Q09GQ4); assay: Inhibition of Candida krusei ABC1 expressed in Saccharomyces cerevisiae isolate ADdelta at 0.026 nM; settings: Pichia kudriavzevii; outline: as §4
[27] = target: ATP binding cassette transporter Abc1p (Issatchenkia orientalis) (UniProt Q09GQ4); assay: Inhibition of Candida krusei Abc1p expressed in Saccharomyces cerevisiae isolate AD assessed as reduction of itraconazole MIC at 1 ug after 48 hrs by agarose diffusion assay; settings: Pichia kudriavzevii
[28] = target: ATP binding cassette transporter Abc1p (Issatchenkia orientalis) (UniProt Q09GQ4); assay: Inhibition of Candida krusei B2399 Abc1p assessed as reduction of fluconazole MIC at 2.5 ug/ml after 48 hrs by checkerboard susceptibility assay; settings: Pichia kudriavzevii
Outline: (§6)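 Checkerboard liquid microdilution in CSM (pH 7.0). FLC or ITC MICs of AD/CkABC1g or C. krusei B2399 were measured across a range of milbemycin concentrations. Interaction was expressed as fractional inhibitory concentration index (FICI).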

[29] = target: ATP binding cassette transporter Abc1p (Issatchenkia orientalis) (UniProt Q09GQ4); assay: Inhibition of Candida krusei IF011 Abc1p assessed as reduction of itraconazole MIC at 1 ug after 48 hrs by agarose diffusion assay; settings: Pichia kudriavzevii
[30] = target: ATP binding cassette transporter Abc1p (Issatchenkia orientalis) (UniProt Q09GQ4); assay: Inhibition of Candida krusei Abc1g expressed in Saccharomyces cerevisiae isolate ADdelta assessed as reduction of fluconazole MIC at 2.5 ug/ml after 48 hrs by checkerboard susceptibility assay; settings: Pichia kudriavzevii; outline: as §6
[31] = target: ATP binding cassette transporter Abc1p (Issatchenkia orientalis) (UniProt Q09GQ4); assay: Inhibition of Candida krusei B2399 Abc1p assessed as reduction of itraconazole MIC at 2.5 ug/ml after 48 hrs by checkerboard susceptibility assay; settings: Pichia kudriavzevii; outline: as §6
[32] = target: ATP binding cassette transporter Abc1p (Issatchenkia orientalis) (UniProt Q09GQ4); assay: Inhibition of Candida krusei B2399 Abc1p assessed as reduction of itraconazole MIC at 1 ug after 48 hrs by agarose diffusion assay; settings: Pichia kudriavzevii
[33] = target: ATP binding cassette transporter Abc1p (Issatchenkia orientalis) (UniProt Q09GQ4); assay: Inhibition of Candida krusei Abc1g expressed in Saccharomyces cerevisiae isolate ADdelta assessed as reduction of itraconazole MIC at 2.5 ug/ml after 48 hrs by checkerboard susceptibility assay; settings: Pichia kudriavzevii; outline: as §6

C[C@@H](c1ncncc1F)[C@](O)(Cn1cncn1)c1ccc(F)cc1F [VORICONAZOLE]
MIC (Pichia kudriavzevii [1]): 1 µg/mL (≈ 2.86 µM)
Activity (Pichia kudriavzevii [2]): Active
MIC (Pichia kudriavzevii [3]): 2 µg/mL (≈ 5.73 µM)
ratio (Saccharomyces cerevisiae [4]): 8
MIC (Pichia kudriavzevii [5]): 2 µg/mL (≈ 5.73 µM)
MIC (Pichia kudriavzevii [6]): 1 µg/mL (≈ 2.86 µM)
MIC (Saccharomyces cerevisiae [7]): 0.0078 µg/mL (≈ 0.0223 µM)
MIC (Pichia kudriavzevii [8]): 2 µg/mL (≈ 5.73 µM)
MIC (Saccharomyces cerevisiae [9]): 0.063 µg/mL (≈ 0.18 µM)
MIC (Pichia kudriavzevii [10]): 0.5 µg/mL (≈ 1.43 µM)
ratio (Saccharomyces cerevisiae [11]): 8
MIC (Pichia kudriavzevii [12]): 0.5 µg/mL (≈ 1.43 µM)
MIC (Pichia kudriavzevii [13]): 1 µg/mL (≈ 2.86 µM)
ratio (Saccharomyces cerevisiae [14]): 64
ratio (Saccharomyces cerevisiae [15]): 4
MIC (Saccharomyces cerevisiae [16]): 0.5 µg/mL (≈ 1.43 µM)
MIC (Pichia kudriavzevii [17]): 1 µg/mL (≈ 2.86 µM)
MIC (Saccharomyces cerevisiae [18]): 0.031 µg/mL (≈ 0.0887 µM)
MIC (Pichia kudriavzevii [19]): 0.5 µg/mL (≈ 1.43 µM)
MIC (Saccharomyces cerevisiae [20]): 0.063 µg/mL (≈ 0.18 µM)
MIC (Pichia kudriavzevii [21]): 0.5 µg/mL (≈ 1.43 µM)
MIC (Pichia kudriavzevii [22]): 1 µg/mL (≈ 2.86 µM)

CCC(C)n1ncn(-c2ccc(N3CCN(c4ccc(OCC5COC(Cn6cncn6)(c6ccc(Cl)cc6Cl)O5)cc4)CC3)cc2)c1=O (stereo not given) [ITRACONAZOLE]
MIC (Pichia kudriavzevii [1]): 1 µg/mL (≈ 1.42 µM)
Activity (Pichia kudriavzevii [2]): Active
MIC (Pichia kudriavzevii [3]): 2 µg/mL (≈ 2.83 µM)
ratio (Saccharomyces cerevisiae [4]): 8
MIC (Pichia kudriavzevii [5]): 1 µg/mL (≈ 1.42 µM)
MIC (Pichia kudriavzevii [6]): 0.25 µg/mL (≈ 0.354 µM)
MIC (Saccharomyces cerevisiae [7]): 0.031 µg/mL (≈ 0.0439 µM)
MIC (Pichia kudriavzevii [8]): 1 µg/mL (≈ 1.42 µM)
MIC (Saccharomyces cerevisiae [9]): 0.063 µg/mL (≈ 0.0893 µM)
MIC (Pichia kudriavzevii [10]): 0.25 µg/mL (≈ 0.354 µM)
ratio (Saccharomyces cerevisiae [11]): 2
Activity [23]: inactive
MIC (Pichia kudriavzevii [12]): 0.125 µg/mL (≈ 0.177 µM)
MIC (Pichia kudriavzevii [13]): 1 µg/mL (≈ 1.42 µM)
ratio (Saccharomyces cerevisiae [14]): 128
fractional inhibitory concentration index (FICI) [24]: 0.104
ratio (Saccharomyces cerevisiae [15]): 4
MIC (Saccharomyces cerevisiae [16]): 4 µg/mL (≈ 5.67 µM)
MIC (Pichia kudriavzevii [17]): 0.25 µg/mL (≈ 0.354 µM)
MIC (Saccharomyces cerevisiae [18]): 0.125 µg/mL (≈ 0.177 µM)
MIC (Pichia kudriavzevii [19]): 0.25 µg/mL (≈ 0.354 µM)
MIC (Saccharomyces cerevisiae [20]): 0.25 µg/mL (≈ 0.354 µM)
fractional inhibitory concentration index (FICI) [25]: 0.298
MIC (Pichia kudriavzevii [21]): 0.25 µg/mL (≈ 0.354 µM)
MIC (Pichia kudriavzevii [22]): 0.5 µg/mL (≈ 0.709 µM)

Clc1ccc(COC(Cn2ccnc2)c2ccc(Cl)cc2Cl)c(Cl)c1 (stereo not given) [MICONAZOLE]
Activity (Pichia kudriavzevii [2]): Active
MIC (Pichia kudriavzevii [3]): 4 µg/mL (≈ 9.61 µM)
ratio (Saccharomyces cerevisiae [4]): 4
MIC (Pichia kudriavzevii [6]): 4 µg/mL (≈ 9.61 µM)
MIC (Saccharomyces cerevisiae [7]): 0.0078 µg/mL (≈ 0.0187 µM)
MIC (Pichia kudriavzevii [8]): 4 µg/mL (≈ 9.61 µM)
MIC (Saccharomyces cerevisiae [9]): 0.125 µg/mL (≈ 0.3 µM)
Activity [26]: inactive
MIC (Pichia kudriavzevii [10]): 2 µg/mL (≈ 4.81 µM)
ratio (Saccharomyces cerevisiae [11]): 16
MIC (Pichia kudriavzevii [12]): 2 µg/mL (≈ 4.81 µM)
MIC (Pichia kudriavzevii [13]): 4 µg/mL (≈ 9.61 µM)
ratio (Saccharomyces cerevisiae [14]): 64
ratio (Saccharomyces cerevisiae [15]): 8
MIC (Saccharomyces cerevisiae [16]): 0.5 µg/mL (≈ 1.2 µM)
MIC (Pichia kudriavzevii [17]): 4 µg/mL (≈ 9.61 µM)
MIC (Saccharomyces cerevisiae [18]): 0.063 µg/mL (≈ 0.151 µM)
MIC (Pichia kudriavzevii [19]): 4 µg/mL (≈ 9.61 µM)
MIC (Saccharomyces cerevisiae [20]): 0.031 µg/mL (≈ 0.0745 µM)
MIC (Pichia kudriavzevii [21]): 2 µg/mL (≈ 4.81 µM)
MIC (Pichia kudriavzevii [22]): 2 µg/mL (≈ 4.81 µM)

C/C=C(\C)C(=O)OCC1=C[C@H]2C(=O)O[C@H]3C[C@@H](C/C=C(\C)C[C@@H](C)/C=C/C=C4\CO[C@H]([C@@H]1O)[C@@]42O)O[C@@]1(CC[C@H](C)[C@@H](C)O1)C3
Activity [27]: Active
MIC [28]: 64 µg/mL
Activity [29]: Active
Activity [30]: Active
MIC [31]: 0.125 µg/mL
Activity [32]: Active
Activity [33]: Active
